Calls of active or inactive are those of the source. No cut-off for these calls is given here.
How the values were obtained:
Bile acid receptor [1] = target: T1, Bile acid receptor (Homo sapiens, UniProt Q96RI1); experiment: Agonist activity at human GST-fused FXR LBD assessed as cofactor peptide interaction with receptor ligand binding domain by FRET assay
T1 sequence (Q96RI1 whole entry): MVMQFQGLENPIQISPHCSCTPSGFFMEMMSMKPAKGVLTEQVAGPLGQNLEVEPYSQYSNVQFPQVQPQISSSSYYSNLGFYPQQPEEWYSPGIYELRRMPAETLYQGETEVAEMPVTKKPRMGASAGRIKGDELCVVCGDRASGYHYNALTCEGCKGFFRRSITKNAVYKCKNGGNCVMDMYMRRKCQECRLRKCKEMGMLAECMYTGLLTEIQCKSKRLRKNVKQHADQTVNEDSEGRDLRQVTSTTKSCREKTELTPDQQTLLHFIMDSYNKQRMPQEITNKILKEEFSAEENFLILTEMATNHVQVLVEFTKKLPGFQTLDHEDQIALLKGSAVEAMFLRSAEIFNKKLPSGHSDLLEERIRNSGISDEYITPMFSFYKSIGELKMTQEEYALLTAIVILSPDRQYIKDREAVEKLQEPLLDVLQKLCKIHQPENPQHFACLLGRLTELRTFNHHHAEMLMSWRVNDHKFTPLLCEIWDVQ

[2] = target: T2, Bile acid receptor (Homo sapiens) (UniProt Q96RI1); experiment: Agonist activity at human GST-fused FXR LBD assessed as cofactor peptide interaction with receptor ligand binding domain by FRET assay relative to GW-4064
T2 sequence (whole entry): T1 sequence (Q96RI1 whole entry)

Bile acid receptor [3] = target: T1, Bile acid receptor; experiment: Agonist activity at human […] FXR LBD expressed in HEK293 cells coexpressing GAL4-DNA bindig domain and pFRluc by mammalian one-hybrid assay; type: functional, cell-based; settings: read-out: EC50
[4] = target: T2, Bile acid receptor (Homo sapiens); experiment: Agonist activity at human […] FXR LBD expressed in HEK293 cells coexpressing GAL4-DNA bindig domain and pFRluc by mammalian one-hybrid assay relative to GW-4064; type: functional, cell-based
Bile acid receptor [5] = target: T1, Bile acid receptor; experiment: Agonist activity at human full length FXR transfected in HEK293 cells coexpressing pTRexDest/pGL2promotor assessed as luciferase activity by direct reporter cellular assay; type: functional, cell-based; settings: read-out: EC50
[6] = target: T2, Bile acid receptor (Homo sapiens); experiment: Agonist activity at human full length FXR transfected in HEK293 cells coexpressing pTRexDest/pGL2promotor assessed as luciferase activity by direct reporter cellular assay relative to GW-4064; type: functional, cell-based
[7] = Plasma concentration in db/db mouse at 5 mg/kg, po after 5 mins; type: ADME, organism-based; design: dose 5 mg/kg, route oral; settings: read-out: Drug uptake
Summary of the method: (§1)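 Single dose to mice, 5 mg/kg po or 1 mg/kg iv. Plasma was sampled at 5, 10, 30, 90 and 240 min. Only parent compound was measured, in ng/mL.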

[8] = Plasma concentration in db/db mouse at 5 mg/kg, po after 10 mins; type: ADME, organism-based; design: dose 5 mg/kg, route oral; settings: read-out: Drug uptake; summary of the method: as §1
[9] = Plasma concentration in db/db mouse at 5 mg/kg, po after 30 mins; type: ADME, organism-based; design: dose 5 mg/kg, route oral; settings: read-out: Drug uptake; summary of the method: as §1
[10] = Plasma concentration in db/db mouse at 5 mg/kg, po after 90 mins; type: ADME, organism-based; design: dose 5 mg/kg, route oral; settings: read-out: Drug uptake; summary of the method: as §1
[11] = Clearance in db/db mouse at 5 mg/kg, po; type: ADME, organism-based; design: dose 5 mg/kg, route oral; settings: in vivo
Summary of the method: (§2)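 Mice received a single dose of 5 mg/kg po or 1 mg/kg iv. Plasma was sampled at 5, 10, 30, 90 and 240 min and the parent compound alone was measured (ng/mL). Clearance (mL/h/kg), Vd (mL/kg) and oral bioavailability were derived from these plasma profiles.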

[12] = Oral bioavailability in db/db mouse at 5 mg/kg, po; type: ADME, organism-based; settings: in vivo
Summary of the method: (§3)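 Derived from the single-dose mouse plasma time courses of parent compound, 5-240 min. Dosing was 5 mg/kg po or 1 mg/kg iv. Volume of distribution is in mL/kg, clearance in mL/h/kg, and oral bioavailability in %.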

[13] = Plasma concentration in db/db mouse at 1 mg/kg, iv after 5 mins; type: ADME, organism-based; design: dose 1 mg/kg, route intravenous; settings: read-out: Drug uptake; summary of the method: as §1
[14] = Plasma concentration in db/db mouse at 1 mg/kg, iv after 10 mins; type: ADME, organism-based; design: dose 1 mg/kg, route intravenous; settings: read-out: Drug uptake; summary of the method: as §1
[15] = Plasma concentration in db/db mouse at 1 mg/kg, iv after 30 mins; type: ADME, organism-based; design: dose 1 mg/kg, route intravenous; settings: read-out: Drug uptake; summary of the method: as §1
[16] = Plasma concentration in db/db mouse at 1 mg/kg, iv after 90 mins; type: ADME, organism-based; design: dose 1 mg/kg, route intravenous; settings: read-out: Drug uptake; summary of the method: as §1
[17] = Plasma concentration in db/db mouse at 1 mg/kg, iv after 240 mins; type: ADME, organism-based; design: dose 1 mg/kg, route intravenous; settings: read-out: Drug uptake; summary of the method: as §1
Mus musculus [18] = experiment: Volume of distribution in db/db mouse at 1 mg/kg, iv; type: ADME, organism-based; design: dose 1 mg/kg, route intravenous; settings: in vivo; summary of the method: as §3
[19] = Clearance in db/db mouse at 1 mg/kg, iv; type: ADME, organism-based; design: dose 1 mg/kg, route intravenous; settings: in vivo; summary of the method: as §2
Liver [20] = experiment: Drug level in db/db mouse liver measured metabolites as carboxylic acid at 5 mg/kg, po after 240 mins; type: ADME, organism-based; design: dose 5 mg/kg, route oral; settings: in vivo, 4 h
Summary of the method: (§4)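 Mice got a single dose, 5 mg/kg po or 1 mg/kg iv. Liver and bile were sampled 240 min after dosing. Parent carboxylic acid, its acyl-glucuronide and its taurine amide were quantified separately, in ng/mL. Glucuronide identity was confirmed by glucuronidase digestion of bile or bile extracts, which regenerated the parent.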

Liver [21] = experiment: Drug level in db/db mouse liver measured metabolites as glucuronide at 5 mg/kg, po after 240 mins; type: ADME, organism-based; design: dose 5 mg/kg, route oral; settings: in vivo, 4 h; summary of the method: as §4
Liver [22] = experiment: Drug level in db/db mouse liver measured metabolites as taurine amide at 5 mg/kg, po after 240 mins; type: ADME, organism-based; design: dose 5 mg/kg, route oral; settings: in vivo, 4 h; summary of the method: as §4
[23] = Drug level in db/db mouse bile measured metabolites as carboxylic acid at 5 mg/kg, po after 240 mins; type: ADME, organism-based; design: dose 5 mg/kg, route oral; settings: in vivo, 4 h
[24] = Drug level in db/db mouse bile measured metabolites as glucuronide at 5 mg/kg, po after 240 mins; type: ADME, organism-based; design: dose 5 mg/kg, route oral; settings: in vivo, 4 h
[25] = Drug level in db/db mouse bile measured metabolites as taurine amide at 5 mg/kg, po after 240 mins; type: ADME, organism-based; design: dose 5 mg/kg, route oral; settings: in vivo, 4 h; summary of the method: as §4
Liver [26] = experiment: Drug level in db/db mouse liver measured metabolites as carboxylic acid at 1 mg/kg, iv after 240 mins; type: ADME, organism-based; design: dose 1 mg/kg, route intravenous; settings: in vivo, 4 h; summary of the method: as §4
Liver [27] = experiment: Drug level in db/db mouse liver measured metabolites as glucuronide at 1 mg/kg, iv after 240 mins; type: ADME, organism-based; design: dose 1 mg/kg, route intravenous; settings: in vivo, 4 h; summary of the method: as §4
Liver [28] = experiment: Drug level in db/db mouse liver measured metabolites as taurine amide at 1 mg/kg, iv after 240 mins; type: ADME, organism-based; design: dose 1 mg/kg, route intravenous; settings: in vivo, 4 h; summary of the method: as §4
[29] = Drug level in db/db mouse bile measured metabolites as carboxylic acid at 1 mg/kg, iv after 240 mins; type: ADME, organism-based; design: dose 1 mg/kg, route intravenous; settings: in vivo, 4 h
[30] = Drug level in db/db mouse bile measured metabolites as glucuronide at 1 mg/kg, iv after 240 mins; type: ADME, organism-based; design: dose 1 mg/kg, route intravenous; settings: in vivo, 4 h
[31] = Drug level in db/db mouse bile measured metabolites as taurine amide at 1 mg/kg, iv after 240 mins; type: ADME, organism-based; design: dose 1 mg/kg, route intravenous; settings: in vivo, 4 h; summary of the method: as §4
Mus musculus [32] = experiment: Reduction in total plasma triglyceride level in db/db mouse at 1-25 mg/kg bid after 12 days; type: functional, organism-based
Summary of the method: (§5)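 C57BL/KSK-mLep^db/mLep^db mice were dosed orally at 1, 5 and 25 mg/kg b.i.d. for 12 days. Total plasma triglycerides and total plasma cholesterol were measured, with cholesterol reported as mg/dl. Significance was given at p<0.05, <0.01 and <0.001 levels.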

Mus musculus [33] = experiment: Reduction in total plasma cholesterol level in db/db mouse at 1-25 mg/kg bid after 12 days; type: functional, organism-based; summary of the method: as §5
[34] = Plasma concentration in db/db mouse at 25 mg/kg bid after 4 hrs by LC/MS-MS analysis; type: ADME, organism-based; design: dose 25 mg/kg; settings: read-out: Drug uptake
Summary of the method: (§6)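 db/db mice were dosed twice daily for 12 days. Plasma and liver concentrations were determined 4 h and 24 h after the last administration.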

[35] = Plasma concentration in db/db mouse at 25 mg/kg bid after 24 hrs by LC/MS-MS analysis; type: ADME, organism-based; design: dose 25 mg/kg; settings: read-out: Drug uptake; summary of the method: as §6
[36] = Drug level in db/db mouse liver at 25 mg/kg bid after 4 hrs by LC/MS-MS analysis; type: ADME, organism-based; design: dose 25 mg/kg; settings: read-out: Drug uptake; summary of the method: as §6
[37] = Drug level in db/db mouse liver at 25 mg/kg bid after 24 hrs by LC/MS-MS analysis; type: ADME, organism-based; design: dose 25 mg/kg; settings: read-out: Drug uptake
Summary of the method: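 C57BL/KSK-mLep^db/mLep^db (db/db) mice dosed orally b.i.d. for 12 days at 1, 5 or 25 mg/kg. Liver concentrations of parent compound measured 24 h after the last administration.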

CN(Cc1ccc(C(=O)NCCS(=O)(=O)O)cc1)c1ccc(OCc2c(-c3c(Cl)cccc3Cl)noc2C2CC2)nc1C(F)(F)F
EC50 (Bile acid receptor [1]): 14 nM
Efficacy [2]: 105%
EC50 (Bile acid receptor [3]): 1420 nM
Efficacy [4]: 57%
EC50 (Bile acid receptor [5]): 925 nM
Efficacy [6]: 49%
concentration at 5 min [7]: 1 ng/mL
concentration at 10 min [8]: 3 ng/mL
concentration at 0.5 h [9]: 6 ng/mL
concentration at 1.5 h [10]: 12 ng/mL
CL/F [11]: 3280 mL/min/kg
bioavailability [12]: 5.8%
concentration at 5 min [13]: 72 ng/mL
concentration at 10 min [14]: 59 ng/mL
concentration at 0.5 h [15]: 3 ng/mL
concentration at 1.5 h [16]: 19 ng/mL
concentration at 4 h [17]: 8 ng/mL
Vd (Mus musculus [18]): 31.7 L/kg
clearance [19]: 190 mL/min/kg
Drug uptake (Liver [20]): 6 ng/mL
Drug uptake (Liver [21]): 30 ng/mL
Drug uptake (Liver [22]): 262 ng/mL
Drug uptake [23]: 32 ng/mL
Drug uptake [24]: 1055 ng/mL
Drug uptake [25]: 32442 ng/mL
Drug uptake (Liver [26]): 8 ng/mL
Drug uptake (Liver [27]): 7 ng/mL
Drug uptake (Liver [28]): 350 ng/mL
Drug uptake [29]: 12 ng/mL
Drug uptake [30]: 169 ng/mL
Drug uptake [31]: 24151 ng/mL

CC[C@H]1[C@@H](O)[C@@H]2[C@H](CC[C@]3(C)[C@@H]([C@H](C)CCC(=O)O)CC[C@@H]23)[C@@]2(C)CC[C@@H](O)C[C@@H]12 [OBETICHOLIC ACID]
Activity (Mus musculus [32]): Active
Activity (Mus musculus [33]): Active
concentration at 4 h [34]: 2.12 µM
concentration at 24 h [35]: 3.24 µM
concentration at 4 h [36]: 13.9 µM
concentration at 24 h [37]: 16.6 µM
